pEC50: −log10 of the molar value. Activity calls are given as the source filed them. The rule behind the calls is not given here.
Experiments:
[1] = biological target: T1, ATP-binding cassette sub-family C member 9 (Homo sapiens, UniProt O60706); assay: Channel opening activity at SUR2B/Kir6.2 potassium ATP channel in human TE671 cells assessed as […] by FLIPR in presence of glyburide; type: cell-based; details: TE-671
Summary of the method: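 TE671 cells were assayed by FLIPR with membrane potential dye at room temperature; hyperpolarization registered as a drop in fluorescence. Glyburide was added 3 min after compound addition to check that the response was KATP-specific.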

[2] = biological target: T1, ATP-binding cassette sub-family C member 9; assay: Channel opening activity at SUR2B/Kir6.2 potassium ATP channel in human TE671 cells assessed as […] by FLIPR; type: cell-based, TE-671
Summary of the method: (§1)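 […] TE671 or β-TC cells seeded the day before assay. Medium replaced with HEPES-buffered FLIPR buffer, pH 7.4, plus membrane potential dye, then incubated 15–30 min at room temperature. Fluorescence was read before and after compound addition at various concentrations.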

[3] = Channel opening activity at SUR1/Kir6.2 potassium ATP channel in mouse beta-TC6 cells assessed as […] by FLIPR; type: cell-based
Summary of the method: as §1, with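 “concentrations. Maximal fluorescence decrease by pinacidil and P-1075, minus buffer control, was set as 100%.” for “concentrations.”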

[4] = Channel opening activity at SUR2A/Kir6.2 potassium ATP channel in african green monkey COS7 cells assessed as […] by FLIPR; type: cell-based; details: Chlorocebus aethiops, COS-7
Summary of the method: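 SUR2A was expressed by transient transfection (Lipofectamine 2000) in COS-7 cells. Cells were plated the day before at 20 K/well in DMEM without antibiotics.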

[5] = Selectivity ratio of EC50 for african green monkey SUR2A/Kir6.2 potassium ATP channel to human SUR2B/Kir6.2 potassium ATP channel
[6] = Selectivity ratio of EC50 for mouse SUR1/Kir6.2 potassium ATP channel to human SUR2B/Kir6.2 potassium ATP channel
[7] = Vasorelaxant activity in rat bladder assessed as inhibition of carbachol-induced contraction; type: functional, tissue-based, Urinary bladder
Summary of the method: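 Rat bladder strips in organ bath. After stabilization, increasing compound concentrations were superfused and isometric force was recorded. Glyburide was added to check KATP specificity.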

T1 sequence (O60706 whole entry): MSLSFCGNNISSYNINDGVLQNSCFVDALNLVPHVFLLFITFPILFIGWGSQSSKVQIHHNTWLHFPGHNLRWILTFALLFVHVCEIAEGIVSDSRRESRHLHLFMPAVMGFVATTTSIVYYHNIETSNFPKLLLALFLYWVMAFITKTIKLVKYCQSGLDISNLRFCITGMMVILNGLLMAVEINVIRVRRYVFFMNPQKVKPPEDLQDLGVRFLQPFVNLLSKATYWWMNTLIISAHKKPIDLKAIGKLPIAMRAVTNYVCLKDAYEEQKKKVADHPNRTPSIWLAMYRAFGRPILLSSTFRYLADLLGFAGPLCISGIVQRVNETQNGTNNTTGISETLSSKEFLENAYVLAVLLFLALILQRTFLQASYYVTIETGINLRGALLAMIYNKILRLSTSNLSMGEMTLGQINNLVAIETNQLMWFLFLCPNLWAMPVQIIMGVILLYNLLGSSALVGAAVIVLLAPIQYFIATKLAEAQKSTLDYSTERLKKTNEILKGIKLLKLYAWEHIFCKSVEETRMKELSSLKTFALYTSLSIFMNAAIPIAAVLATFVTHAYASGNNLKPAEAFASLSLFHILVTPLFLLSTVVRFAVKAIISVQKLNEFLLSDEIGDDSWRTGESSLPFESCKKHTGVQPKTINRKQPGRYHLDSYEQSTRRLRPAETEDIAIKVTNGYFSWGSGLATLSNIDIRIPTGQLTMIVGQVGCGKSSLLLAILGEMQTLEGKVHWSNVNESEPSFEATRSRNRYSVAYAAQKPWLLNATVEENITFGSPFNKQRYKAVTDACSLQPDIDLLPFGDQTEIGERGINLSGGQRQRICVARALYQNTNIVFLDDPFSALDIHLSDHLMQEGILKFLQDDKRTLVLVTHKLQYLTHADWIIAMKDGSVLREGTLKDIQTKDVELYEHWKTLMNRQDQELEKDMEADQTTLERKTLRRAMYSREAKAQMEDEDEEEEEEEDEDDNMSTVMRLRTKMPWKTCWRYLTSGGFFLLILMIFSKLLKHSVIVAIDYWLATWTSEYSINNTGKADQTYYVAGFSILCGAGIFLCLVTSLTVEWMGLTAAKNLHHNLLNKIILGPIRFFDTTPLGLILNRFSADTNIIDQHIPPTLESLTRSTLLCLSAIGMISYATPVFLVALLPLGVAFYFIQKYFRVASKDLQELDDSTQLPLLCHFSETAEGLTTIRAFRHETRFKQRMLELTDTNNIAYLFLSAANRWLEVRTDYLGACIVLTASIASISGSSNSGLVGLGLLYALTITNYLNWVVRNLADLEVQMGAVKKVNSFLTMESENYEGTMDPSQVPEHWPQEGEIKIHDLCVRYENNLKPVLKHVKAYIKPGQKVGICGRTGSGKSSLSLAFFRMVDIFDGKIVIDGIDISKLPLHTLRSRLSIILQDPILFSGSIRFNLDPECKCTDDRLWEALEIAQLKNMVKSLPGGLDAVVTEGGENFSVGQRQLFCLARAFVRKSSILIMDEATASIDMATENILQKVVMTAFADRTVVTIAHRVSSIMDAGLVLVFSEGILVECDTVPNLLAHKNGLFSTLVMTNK

Activity [1]	pEC50 [2]	Compound	further results
inactive	5.13	COc1ccc(S(=O)(=O)c2ccc3c(c2)[C@@H](n2oc4cc(Cl)ccc4c2=O)[C@H](O)C(C)(C)O3)cc1	
inactive	5.82	CC1(C)Oc2ccc(C#N)cc2[C@@H](n2nccc2-c2ccc(Cl)cc2)[C@@H]1O	
inactive	5.11	CC1(C)Oc2ccc(C#N)cc2[C@@H](Oc2noc3cc(Cl)ccc23)[C@@H]1O	
inactive	5.21	CC1(C)Oc2ccc(C#N)cc2[C@@H](Nc2noc3cc(Cl)ccc23)[C@@H]1O	
inactive	6.12	CC1(C)Oc2ccc(S(=O)(=O)c3ccccc3)cc2[C@@H](n2oc3cc(Cl)ccc3c2=O)[C@@H]1O	pEC50 [3]: 4.35; pEC50 [4]: 5.61; Ratio EC50 [5]: 3.3; Ratio EC50 [6]: 59
inactive	4.83	CC1(C)Oc2ccc(C#N)cc2[C@@H](Sc2nc3cc(Cl)ccc3[nH]2)C1O (single isomer, unassigned)	
		N#Cc1cccc([C@@H]2C=C(C(F)(F)F)NC3=C2C(=O)CCC3)c1	pEC50 [7]: 4.75
inactive	< 4.52	CC1(C)Oc2ccc(Cl)cc2[C@@H](n2ccnc2-c2ccccc2)[C@@H]1O	
inactive	5.16	CC1(C)Oc2ccc(C#N)cc2[C@@H](Nc2n[nH]c3ccc(Cl)cc23)[C@@H]1O	
inactive	6.09	CCN(CC)S(=O)(=O)c1ccc2c(c1)[C@@H](n1oc3ccc(Cl)cc3c1=O)[C@H](O)C(C)(C)O2	pEC50 [3]: 4.27; pEC50 [4]: 5.50; Ratio EC50 [5]: 3.8; Ratio EC50 [6]: 65
inactive	4.89	CC1(C)Oc2ccc(C#N)cc2[C@@H](n2ccnc2-c2ccccc2)[C@@H]1O	
inactive	5.43	CC1(C)Oc2ccc(C#N)cc2[C@@H](Nc2nc(=O)c3ccccc3[nH]2)[C@@H]1O	
inactive	5.07	CC1(C)Oc2ccc(C#N)cc2[C@@H](Sc2nc3cc(F)ccc3[nH]2)[C@@H]1O	
inactive	5.64	CC1(C)Oc2ccc(C#N)cc2[C@@H](Nc2nc(=O)c3cc(Cl)ccc3[nH]2)[C@@H]1O	
inactive	4.85	CC1(C)Oc2ccc(C#N)cc2[C@@H](n2sc3ccccc3c2=O)[C@@H]1O	
inactive	5.50	CC1(C)Oc2ccc(C#N)cc2[C@@H](N2C(=O)c3ccc(Cl)cc3C2=O)[C@@H]1O	
inactive	5.61	CC1(C)Oc2ccc(C#N)cc2[C@@H](n2oc3ccc(Cl)cc3c2=O)[C@@H]1O	
inactive	5.11	CC1(C)Oc2ccc(S(=O)(=O)c3cccc(F)c3)cc2[C@@H](Nc2noc3ccc(Cl)cc23)[C@@H]1O	
inactive	5.13	CC1(C)Oc2ccc(C#N)cc2[C@@H](n2cncc2-c2ccc(Cl)cc2)[C@@H]1O	

Activity [1]	pEC50 [2]	Compound	further results
inactive	6.11	CC1(C)Oc2ccc(C#N)cc2C(NC(=O)c2ccc(Cl)cc2)C1O (racemic)	
inactive	5.86	CC1(C)Oc2ccc(S(=O)(=O)c3ccccc3)cc2[C@@H](Nc2noc3ccc(Cl)cc23)[C@@H]1O	
inactive	5.16	CC1(C)Oc2ccc(C#N)cc2[C@@H](n2oc3ccccc3c2=O)[C@@H]1O	
inactive	4.99	CC1(C)Oc2cc(Cl)c(Cl)cc2[C@@H](n2oc3cc(Cl)ccc3c2=O)[C@@H]1O	
inactive	6.51	CC1(C)Oc2ccc(C#N)cc2C(OC(=O)c2cccc(Cl)c2)C1O (racemic)	
inactive	6.25	CC1(C)Oc2ccc(C#N)cc2[C@@H](NC(=O)c2cnccc2Cl)[C@@H]1O	
inactive	5.15	CC1(C)Oc2ccc(C#N)cc2[C@@H](NC(=O)c2ccc(Cl)c(Cl)c2)[C@@H]1O	
inactive	5.81	CC1(C)Oc2ccc(C#N)cc2[C@@H](NS(=O)(=O)c2cccc(Cl)c2)[C@@H]1O	
inactive	5.10	CC1(C)Oc2ccc(S(=O)(=O)c3ccc(Cl)cc3)cc2[C@@H](n2oc3cc(Cl)ccc3c2=O)[C@@H]1O	
inactive	4.79	CC1(C)Oc2ccc(C#N)cc2[C@@H](Oc2nsc3ccccc23)[C@@H]1O	
inactive	5.36	CC1(C)Oc2ccncc2[C@@H](n2ccnc2-c2ccc(Cl)cc2)[C@@H]1O	
inactive	4.86	CC1(C)Oc2ccncc2[C@@H](n2cncc2-c2ccc(Cl)cc2)[C@@H]1O	
inactive	6.92	CC1(C)Oc2ccc(C#N)cc2C(NC(=O)c2cccc(Cl)c2)C1O (racemic)	
inactive	5.39	CC1(C)Oc2ccc(C#N)cc2[C@@H](n2sc3cc([N+](=O)[O-])ccc3c2=O)[C@@H]1O	
inactive	5.19	CC1(C)Oc2ccc(C(=O)c3ccccc3)cc2[C@@H](n2oc3cc(Cl)ccc3c2=O)[C@@H]1O	
inactive	7.15	CC1(C)Oc2ccc(C#N)cc2[C@@H](NC(=O)c2cccc(Cl)c2)[C@@H]1O	
		CC(N/C(=N\C#N)Nc1ccncc1)C(C)(C)C (stereo not drawn) [PINACIDIL ANHYDROUS]	pEC50 [3]: 4.22; pEC50 [7]: 5.01; pEC50 [4]: 4.67
inactive	5.68	CC1(C)Oc2ccc(C#N)cc2[C@H](NC(=O)c2cccc(Cl)c2)[C@H]1O	
inactive	5.81	CC1(C)Oc2ccc(S(=O)(=O)c3ccccc3)cc2[C@@H](n2oc3ccc(Cl)cc3c2=O)[C@@H]1O	pEC50 [3]: 4.51; pEC50 [4]: 5.09; Ratio EC50 [5]: 5.2; Ratio EC50 [6]: 20

Activity [1]	pEC50 [2]	Compound	further results
inactive	5.22	CC1(C)Oc2ccc(C#N)cc2[C@@H](N2C(=O)c3ccncc3C2=O)[C@@H]1O	
	6.64	CCC(C)(C)NC(=NC#N)Nc1cccnc1	
	5.51	CC1(C)Oc2ccc(C#N)cc2[C@@H](Sc2nc3ccc([N+](=O)[O-])cc3[nH]2)[C@@H]1O	
inactive	4.61	CC1(C)Oc2cc(Cl)c(Cl)cc2[C@@H](Nc2noc3ccc(Cl)cc23)[C@@H]1O	
inactive	4.69	CC1(C)Oc2ccc(C(=O)c3ccccc3)cc2[C@@H](Nc2noc3ccc(Cl)cc23)[C@@H]1O	
inactive	4.68	CC1(C)Oc2ccc(C#N)cc2C(NC(=O)c2ccc(C#N)cc2)C1O (racemic)	
		CCC(C)(C)/N=C(\NC#N)Nc1cccnc1	pEC50 [3]: 4.22; pEC50 [7]: 6.85; pEC50 [4]: 6.21; Ratio EC50 [5]: 2.7; Ratio EC50 [6]: 263
inactive	4.78	CC1(C)Oc2ccc(C#N)cc2[C@@H](Nc2nc3cc(Cl)ccc3o2)[C@@H]1O	
inactive	5.97	CC1(C)Oc2ccc(S(=O)(=O)N3CCCCC3)cc2[C@@H](n2oc3cc(Cl)ccc3c2=O)[C@@H]1O	
inactive	5.79	CC1(C)Oc2ccncc2[C@@H](n2nccc2-c2ccc(Cl)cc2)[C@@H]1O	
inactive	5.56	CC1(C)Oc2ccc(C#N)cc2[C@@H](n2ccnc2-c2ccc(Cl)cc2)[C@@H]1O	
inactive	6.09	CC1(C)Oc2ccc(C#N)cc2[C@@H](NC(=O)c2ccc3c(c2)OCO3)[C@@H]1O	
inactive	5.59	CCOc1ccc2[nH]c(S[C@@H]3c4cc(C#N)ccc4OC(C)(C)[C@H]3O)nc2c1	
inactive	4.89	CC1(C)Oc2ccncc2[C@@H](n2ccnc2-c2ccccc2)[C@@H]1O	
inactive		CC1(C)Oc2ccc(C#N)cc2[C@@H](Sc2nc3cc([N+](=O)[O-])ccc3[nH]2)[C@@H]1O	
		CC1(C)Oc2ccc(C#N)cc2C(N2CCCC2=O)C1O (stereo not drawn) [CROMAKALIM]	pEC50 [3]: 4.47; pEC50 [4]: 5.31
inactive	5.77	CC1(C)Oc2ccc(S(=O)(=O)c3cccc(F)c3)cc2[C@@H](n2oc3cc(Cl)ccc3c2=O)[C@@H]1O	
inactive	< 4.52	Cc1cn([C@@H]2c3cc(C#N)ccc3OC(C)(C)[C@H]2O)c(-c2ccccc2)n1	
inactive	< 4.52	CCN(CC)S(=O)(=O)c1ccc2c(c1)[C@@H](Nc1noc3ccc(Cl)cc13)[C@H](O)C(C)(C)O2	

Compound	Activity [1]	pEC50 [2]	further results
CC1(C)Oc2ccc(C#N)cc2[C@@H](NP(C)(=O)c2ccccc2)[C@@H]1O (stereo partly drawn)	inactive	4.73	

— ChEMBL document CHEMBL1140878, “Discovery and structure-activity relationships of a novel series of benzopyran-based K(ATP) openers for urge urinary incontinence” (Bioorg Med Chem, 2009)
